Measured values: publication PMC8494022 (Chemical Science, 2021)

Experiments:
[1] = tested on: CT26 cells; test: Cellular uptake of FITC-labeled albumin with endocytosis inhibitors; format: cell-based, murine (Balb/c); conditions: 1 h inhibitor pretreatment, uptake after 3 h
[2] = Reduction kinetics with ascorbic acid by NMR; format: physicochemical; conditions: 100 μM, ascorbic acid 10 eq., cell-free, pD 7.4, 37°C
[3] = tested on: CT26 tumors; test: Histological evaluation of treated tumors; format: in vivo, Balb/c mice; conditions: tumors day 12, H&E-stained
Procedure, shortened: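 CT26-bearing BALB/c mice dosed i.v. twice weekly for two weeks, equimolar to 9 mg kg−1 oxaliplatin. Tumors were collected on day 12, 24 h after the last dose. Apoptotic and mitotic cells were counted in H&E sections. Percentages of cleaved caspase-3-positive and Ki-67-positive cells were scored by image analysis. One-way ANOVA with Dunnett's test.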

[4] = tested on: CT26 cells; test: Cellular platinum uptake determined by ICP-MS; format: cell-based, murine (Balb/c); conditions: MβCD, CHP, EIPA 1 h pretreatment, uptake after 3 h
[5] = tested on: CT26 cells; test: Cytotoxicity, MTT-based cell viability assay; set-up: species or system murine (Balb/c)
Procedure, shortened: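 MTT-based viability of CT26 cells after 72 h drug exposure, alone or with 100 μM ascorbic acid co-treatment. Values are means ± SD of one representative experiment run in triplicates.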

[6] = Pharmacokinetic of single dose in serum; format: in vivo, Balb/c mice
Procedure, shortened: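 Naive BALB/c mice (n = 4 per group) received a single i.v. dose equimolar to 9 mg kg−1 oxaliplatin. Serum was sampled between 0.08 h and 336 h, and serum versus blood clot was compared at 24 h. Platinum was quantified by ICP-MS and used for concentration–time curves, AUC and terminal elimination half-life.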

[7] = tested on: CT26 tumors; test: Allograft anticancer activity experiments; format: in vivo; conditions: CT26-bearing BALB/c mice
Procedure, shortened: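 CT26 allografts in immune-competent BALB/c mice; test compounds and oxaliplatin given i.v. twice weekly for two weeks at doses equimolar to 9 mg kg−1 oxaliplatin. Body weight was followed. Tumor growth is reported as mean ± SEM and compared by two-way ANOVA. Overall survival was plotted as Kaplan–Meier curves and compared by log-rank test with Mantel–Cox posttest.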

[8] = cited from earlier work

CCN(c1nc(N)c(C(=O)NC(=N)N)nc1Cl)C(C)C [EIPA, 5-(N-ethyl-N-isopropyl)amiloride]
impact on uptake of FITC-labeled albumin [1]: had no impact on albumin uptake

CC(=O)[O][Pt]([NH2])([Cl])([Cl])([NH]C1CCCCC1)[O]C(C)=O [Satraplatin, satraplatin]
time to complete reduction [2]: < 24 h

O=C1[O][Pt]2([NH][C@@H]3CCCC[C@H]3[NH]2)[O]C1=O [oxaliplatin]
change of mitotic cells [3]: significant increase of mitotic cells | impact of endocytosis inhibitors on cellular drug uptake [4]: neither accumulation of oxaliplatin nor KP2157 were affected by endocytosis inhibition | impact of ascorbic acid co-treatment on activity (cell viability) ([5]; 100 μM AA, 72 h): no relevant impact | IC50 ([5]; after 72 h): ~3.5 µM | serum concentration at first sampling time point relative to KP2156 ([6]; 5 min, equimolar application): drastically lower than for KP2156 | total clearance relative to KP2156 ([6]; single i.v. dose): at least one order of magnitude higher than that of KP2156 | terminal elimination half-life (t ½) ([6]; single i.v. dose equimolar to 9 mg kg−1 oxaliplatin): 32.5 h | impact on tumor growth ([7]; i.v. twice a week for two weeks, equimolar to 9 mg kg−1 oxaliplatin): significant activity | day at which treated tumors progressed again ([7]; same scheme): ~15 days

COc1cccc2c1C(=O)c1c(O)c3c(c(O)c1C2=O)C[C@@](O)(C(=O)CO)C[C@@H]3O[C@H]1C[C@H](N)[C@H](O)[C@H](C)O1 [doxorubicin]
concentration in blood, share of the initial amount ([8]; 15 min after i.v. injection): less than 2% | in vivo elimination half-life [8]: in the order of minutes

COc1cccc2c1C(=O)c1c(O)c3c(c(O)c1C2=O)C[C@@](O)(/C(CO)=N/NC(=O)CCCCCN1C(=O)C=CC1=O)C[C@@H]3O[C@H]1C[C@H](N)[C@H](O)[C@H](C)O1 [aldoxorubicin]
in vivo elimination half-life [8]: 2.3 h | time at which tumor accumulation reached a plateau ([8]; no further increase during the next 24 h): 2 h

methyl-β-cyclodextrin [MßCD]
impact on uptake of FITC-labeled albumin [1]: significantly reduced
